Bioassay records (PubChem)
Redox H2O2 prof: compounds producing H2O2 with reducing agent – biochemical, NIH compound library profiling, artefact control for MLSCN library redox annotation, primary screen; DTT-dependent redox cycling H2O2, phenol red/HRP absorbance; 100% = 100 µM peroxide control, 0% = buffer; activation, % at 10 µM; hit rate 0.03% among 200,000;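 active means activation of at least 50% relative to the plate's high and low controls in the primary single-dose screen; inactive means activation below 50%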;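 further: compound incubated with DTT at 0.8 mM final as the reducing agent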
GSTO1 inh: inhibitors of recombinant GSTO1, primary screen, counter-screen for RBBP9 inhibitor project, biochemical, fluorescence polarization; Glutathione S-transferase omega-1 (Homo sapiens), P78417; activity-based probe fluorescence polarization; inhibition, % at 5.96 µM; hit rate 1.1% among 300,000; AID 1974, 2009;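 active means inhibition above the campaign mean inhibition plus 3 SD, cut at about 35% in these data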
HKDC1 inh: HKDC1 hexokinase inhibitors, primary screen, biochemical, fluorescence, uHTS; inhibition, % at 20 µM; hit rate 0.16% among 340,000; Q2TB90; AID 493160, 2011; recombinant HKDC1, G6PDH/diaphorase resazurin coupled fluorescence;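 active means inhibition above about 35% when tested at 20 µM, limit read from the data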
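Test system: recombinant HKDC1 (HK5) hexokinase enzyme, produced in-house; Amount: enzyme 5 µg/mL final; Buffer or medium: Tris pH 8.0 buffer with MgCl2, Tween-20, BSA, BME; Reagent: glucose and ATP substrates; Doses: 20 µM test compound, 1% DMSO; Incubation: 90 min reaction incubation at room temperature, dark; Detection: resorufin fluorescence at 613 nm.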
Apaf-1 inh: inhibitors of human Apaf-1 apoptosome, primary screen, biochemical, DEVD-Rh110 fluorescence, uHTS | Apoptotic protease-activating factor 1 (Homo sapiens), O14727 | reconstituted apoptosome caspase-3 activity | inhibition, % at 20 µM | hit rate 0.71% among 330,000 | AID 489030, 2010; active means inhibition of at least 40% at 20 µM
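Material: cell-free apoptosome with Apaf-1, procaspase-3 and caspase-9; Buffer or medium: Hepes pH 7.5 with detergent and BSA; Reagent: cytochrome c trigger plus (Z-DEVD)2-Rh110 caspase-3 substrate; Times: compound with Apaf-1, dATP, procaspase-3 30 min, then 50 min reaction, room temperature; Technique: Rh110 fluorescence intensity.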
SUMO HTRF inh: inhibitors of in vitro SUMOylation cascade, primary screen, biochemical, HTRF, uHTS; HTRF SUMOylation assay, SAE1/SAE2 + UBC9; inhibition, % at 35 µM; hit rate 0.36% among 290,000; AID 2006, 2009; in the data active means inhibition above about 50%, passing the limit was not always enough
Numbers stand for hits; i = inactive; nt = no result shown. Rows were chosen to be rich in hits. Some 1.4% of all compounds tested hit in one or more screens of this group.

SMILES | Redox H2O2 prof | GSTO1 inh | HKDC1 inh | Apaf-1 inh | SUMO HTRF inh
CCSCCC(NC1=CC(=O)CC(C)(C)C1)C(=O)O (configuration not stated) | i | i | i | 48.7 | i
CC(=O)N(C)c1ccc(NC(=S)Nc2cccc3ccccc23)cc1 | i | i | i | i | 94.7
CCc1cc[n+](-c2nc3ccccc3nc2[N-]S(=O)(=O)c2ccc(Br)s2)cc1 | i | i | i | i | i
COc1ccc(CNC(=O)C2CCN(S(=O)(=O)N3CCCC3)CC2)c(OC)c1 | nt | i | i | i | i
COC(=O)CCCC1=CC2=CC(=O)C(C)(OC(=O)c3cnc4ccccc4n3)C(=O)C2=CO1 (configuration not stated) | nt | 37.7 | nt | i | nt
COc1cc(CN(C)CC2CCCN(CCc3ccccc3F)C2)cc(Cl)c1OC (configuration not stated) | nt | nt | i | i | i
O=C(NC1CCCCC1)C(c1cccnc1)N(C(=O)CCl)c1cccc(Cl)c1 (configuration not stated) | i | 96 | i | i | i
Cc1cc(NC(=O)CSCC(=O)Nc2ccc(Cl)c(C(F)(F)F)c2)no1 | nt | i | i | i | nt
O=C(Nc1ccc(-c2nc3ccccc3o2)cc1)c1ccc2c(c1)OCO2 | i | i | i | i | i
CN(CC(=O)Nc1ccc(F)cc1)C(=O)CSc1ncccn1 | nt | i | i | i | nt
COC(=O)CCCC1=CC2=CC(=O)C(C)(OC(=O)c3cccs3)C(=O)C2=CO1 (configuration not stated) | nt | 39.0 | nt | i | nt
C/C(=N\NC(=O)c1ccccc1O)c1ccc(Br)s1 | i | 72.7 | i | i | i
Cc1cc(C)n(CC(=O)N/N=C/c2ccc3c(c2)OCO3)n1 | i | i | i | i | i
COc1cc2c(cc1OC)C(c1ccc(-c3ccc(Cl)c(Cl)c3)o1)=NCC2 | i | i | i | 41.5 | i
COC(=O)c1cc(O)cc(OC)c1Oc1cc(C)cc(O)c1C(=O)O | nt | 36.2 | i | i | nt
COC(=O)c1[nH]c(=O)c2ccccc2c1O | i | i | i | 91.1 | i
Cc1cc(C)nc(-n2nc(C)cc2NC(=O)CN2CCCC(C)C2)n1 (configuration not stated) | i | i | i | i | i
O=c1c2cc(N3CCOCC3)ccc2[nH]c(=S)n1Cc1ccccn1 | i | i | i | i | 55.4
COc1ccc2sc(N(CCCN(C)C)C(=O)c3ccc(C(=O)c4ccccc4)cc3)nc2c1 | nt | i | i | i | nt
CCc1ccc(N2C(=O)CC(NNc3nc4ccccc4s3)C2=O)cc1 (configuration not stated) | i | 37.6 | i | i | i
Cc1ccc(NC(=S)Nc2cccc3ccccc23)cc1F | nt | i | i | 88.9 | i
O=C(COc1cc(F)ccc1[N+](=O)[O-])N1N=C(c2cccs2)CC1c1ccco1 (configuration not stated) | nt | nt | i | i | nt
Cc1ccc(-c2nc3ccccc3o2)cc1NC(=O)c1ccc2c(c1)OCO2 | i | i | i | i | 58.2
CCCCn1c2nc3ccccc3nc2c2c(=N)oc(C)nc21 | nt | nt | i | nt | i
CC1(C)CC2(CC(c3ccccc3F)c3ccc(O)c(O)c3O2)NC(=S)N1 (configuration not stated) | i | 44 | i | i | i
SMILES | Redox H2O2 prof | GSTO1 inh | HKDC1 inh | Apaf-1 inh | SUMO HTRF inh
CCC(=O)Nc1cc2[nH]c(=O)cc(C)c2cc1C | i | i | i | i | i
O=C(O)c1ccc(S(=O)(=O)Nc2ccc(O)c(Sc3nc4ccccc4s3)c2)cc1 | i | 54.8 | i | i | i
COc1cc(C(=O)NCC2CCCO2)ccc1OCc1ccccc1Cl (configuration not stated) | nt | i | i | i | i
O=S(=O)(O)c1cccc2cccc(Nc3ccccc3)c12 | nt | 38.3 | i | i | nt
O=C(O)c1cc(-c2ccc(/C=c3\sc4nc5ccc(Br)cc5n4c3=O)o2)ccc1Cl | nt | 41 | nt | nt | i
COc1ccc(CNC(=O)CN(c2ccc(C(C)C)cc2)S(=O)(=O)c2c(C)noc2C)cc1 | nt | i | i | i | i
N=c1c2cn[nH]c2nc(SCC(=O)c2ccc(Br)cc2)n1-c1ccc(Br)cc1 | i | i | i | i | 54.2
Cc1ccc(C)c(C(=O)COC(=O)CN2C(=O)C3C4C=CC(C4)C3C2=O)c1 (configuration not stated) | nt | i | i | i | i
O=C(Oc1ccc[nH]c1=O)c1cccc(Cl)c1 | nt | i | i | i | 100
CC(=O)c1ccc(Oc2cnccn2)cc1 | i | i | i | i | i
